# Measurements taken from the RNAGym collection of RNA variant scans (doi:10.1101/gad.245936.114).
# Variants at the floor of the assay were thinned out.
# B1: tRNA (parent)
# chain: CUCUCGGUAGCCAAGUUGGUUUAAGGCGCAAGACUUUAAUUUAUCACUACGAAAUCUUGAGAUCGGGCGUUCGACUCGCCCCCGGGAGAUUUUUUCCUCGAGCAA
# Variants of: B1
# Assay: nonsense suppression (GFP-seq) (ratio to wild type); higher = more function; SUP4oc tRNA, yeast GFP reporter sort-seq
# How it was run: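 Yeast carrying genome-integrated SUP4oc tRNA variants from a library with ~3% random mutations were grown in raffinose/galactose medium with 80 mg/L adenine. Each strain also carried a galactose-driven GFP ochre reporter and RFP. Cells were sorted into GFP/RFP bins, and each bin was Illumina-sequenced (phred ≥30). Nonsense suppression (GFPSEQ) is the bin median GFP/RFP, weighted by each variant's estimated cell share per bin, relative to wild-type SUP4oc; variants needed ≥100 reads and ≥30 cells.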
row,Variant,nonsense suppression
1,A54C,1.16
2,C34U A74C C79A,≤ 0.026
3,G61A C79U,0.209
4,G61A C79G,≤ 0.026
5,U58G C77U,≤ 0.026
6,U55C G88C,0.0568
7,U58G G66C C80G,0.0324
8,A54U C56A C72U,≤ 0.026
9,G59U U70C C72A,≤ 0.026
10,C34U G61A,0.0297
11,C34U G61C,0.0481
12,U55A U70C,≤ 0.026
13,G61C G85C,0.045
14,G61A C68U G69A G73A,≤ 0.026
15,G61U,1.03
16,G61C,1.14
17,G61A,0.853
18,C34U A54C C56G G73A G88C,≤ 0.026
19,G59U G88A,≤ 0.026
20,U55G A89U,≤ 0.026
21,U35G G59U A60G,≤ 0.026
22,A60G G78A,0.0542
23,A60G G78U,0.0498
24,U57C G66U C81A,≤ 0.026

row,Variant,nonsense suppression
1,U55C U57C,0.026
2,U55C U63A C75G,0.0265
3,U57G C68G C75G,≤ 0.026
4,G61A A87U,0.181
5,G61A A87G,0.197
6,C56G U58C G66C U70C,≤ 0.026
7,A54C C68G,≤ 0.026
8,U35C C83G,≤ 0.026
9,G61C U71C,0.061
10,U58G G59A C80U G86U,≤ 0.026
11,U57A,0.0873
12,A60U C68U,1.1
13,G59C U63A G66A C68U C72A,≤ 0.026
14,U55C U63G,≤ 0.026
15,U55C U63C,0.156
16,U55C U63A,0.244
17,U57A G85U,0.0736
18,U57A G85A,0.165
19,A60C G85C,0.0595
20,U57A G78C,≤ 0.026
21,U55C G84U,0.0453
22,A54C G85C,0.0904
23,U58G U70C,≤ 0.026
24,U55G A74U,≤ 0.026

row,Variant,nonsense suppression
1,G61A G65C G69A C80U,≤ 0.026
2,A54U G85C,0.208
3,A54U G85U,1.01
4,G59C A60C U71G G78A,≤ 0.026
5,A60U A87G,1.02
6,G61A C83A,0.0363
7,G61A U63A,0.304
8,G61A U63G,0.227
9,G61A U63C,0.728
10,A54C G65U,0.0425
11,U55C U76A,0.15
12,A54U G65A,0.0335
13,A54U U76C,1.08
14,A60G G86U,0.0427
15,U55C U58A G67U,≤ 0.026
16,C56U,0.15
17,U58C G61C,0.0324
18,U58C G61A,0.0586
19,A60G G66U,0.0286
20,C56U U58C G66U,≤ 0.026
21,A60G G73C,≤ 0.026
22,G61A G84C,0.0752
23,A54U A87G,0.867
24,U35C U63G,0.0352

row,Variant,nonsense suppression
1,A60G G85C,0.119
2,A60G G85A,1.16
3,A60G G85U,0.138
4,U35G G85U,≤ 0.026
5,A54U C79U,0.571
6,G61A C72A,0.0325
7,G61A C72U,0.0666
8,U58A A60C,0.0508
9,G61A G78U,0.0402
10,A60G C82A,0.0331
11,C34U C77G C79G A89U,≤ 0.026
12,G61A G65A,0.127
13,G61C G78U,0.13
14,A54U U63C,0.798
15,A54U U63G,0.659
16,A54U U63A,0.864
17,A54G U71A,≤ 0.026
18,G61A U76G,0.0268
19,G61A U76C,0.775
20,A54C G86C,0.0725
21,C56U A87G,≤ 0.026
22,A60U G65U A74C C82A,≤ 0.026
23,A60G U63A,0.163
24,G61C U76C,0.23

row,Variant,nonsense suppression
1,A60U U70C U76C,≤ 0.026
2,U55G U63A G86C,≤ 0.026
3,U55A U76A G86A,≤ 0.026
4,G61A G67A G73C,≤ 0.026
5,A54C G84U,0.0301
6,G61C G78A C79U,≤ 0.026
7,G61A A62U G84U,≤ 0.026
8,G61C G84U,0.199
9,U57A U58C C81G,≤ 0.026
10,A60U U76C,1.05
11,U55C C75U,0.903
12,U55C C75A,1.05
13,U55C C75G,1.16
14,U55C U58G,≤ 0.026
15,G61C G69C C79G G84C,≤ 0.026
16,A60C A62C A87G,≤ 0.026
17,U57A G67U U76C,≤ 0.026
18,U55A A74C G88A,≤ 0.026
19,U57A U63C,0.0744
20,A54C U76G A89G,≤ 0.026
21,A54C C75U,1.22
22,A54C C75G,1.15
23,G59C A87U,≤ 0.026
24,U55A C56A C64A U70C,≤ 0.026

row,Variant,nonsense suppression
1,U55C,1.09
2,A60G G69A,0.0526
3,C56A U71A,≤ 0.026
4,G59A G66C,≤ 0.026
5,C34U U70A,≤ 0.026
6,G61C C68U,0.633
7,G59C C68A G88U A89C,≤ 0.026
8,U57C G73A,0.0414
9,A60U C79U,0.761
10,C34U G65A U70A,≤ 0.026
11,A54C A60G,0.0773
12,A54C A60U,1.09
13,G59C C75G,≤ 0.026
14,A60U G65C C81G,0.203
15,U55C C77A,0.0479
16,U55A U71A,≤ 0.026
17,A60G U71C,0.0362
18,A54U G69C C81G,≤ 0.026
19,U58G G85A,0.0573
20,A54C C80G,0.0733
21,A54C C80U,0.194
22,A54G C72A,≤ 0.026
23,C56G U58C G66C,≤ 0.026
24,U35G C56A G61U U63A,≤ 0.026

row,Variant,nonsense suppression
1,G61A G69C,0.0625
2,G61A G69A,0.0276
3,U57C G61A,0.0312
4,G59A G61A U71G G78U,≤ 0.026
5,A54U A62G,0.0321
6,U55C C79G,0.035
7,U55C C79U,0.183
8,A60C G84C,0.0911
9,G59U A74C C82U,≤ 0.026
10,A54C U63C,0.729
11,A54C U63A,0.377
12,A54C U63G,0.0506
13,A54G G67C,≤ 0.026
14,U58C G69A,≤ 0.026
15,A60G,1.14
16,A60U,0.984
17,A60C,0.489
18,A54C A87G,0.59
19,U57C G85A,0.757
20,U57C A60U,0.0266
21,U58C G61U U63C,≤ 0.026
22,U55C G86A,0.0315
23,U55C G86C,0.164
